The text below walks through data of ChEMBL document CHEMBL1141712, “Kinase array design, back to front: biaryl amides” (Bioorg Med Chem Lett, 2008).

What is called IC50 is the concentration that inhibits the measured activity by half. Read a low IC50 as greater potency in that assay. Usually Ki stands for a dissociation constant, usually derived from enzyme kinetics or from competition with a known ligand. A low value points to tighter binding. For orientation: bioavailability means dose-corrected exposure relative to a reference, in per cent. A low value points to poor availability. A word on the clearance: it is the volume of plasma or blood freed of the substance per unit of time. Read a high clearance as efficient removal. As a reminder, the AUC(0-t) is the area under the concentration-time curve up to a stated or last time point.

A value given as a limit tells only on which side of the number the result lay.

Data set [1] addresses Dual specificity mitogen-activated protein kinase kinase 1 (Homo sapiens, UniProt Q02750). Description: Inhibition of MEK1 by cRaf/mek/Erk cascade assay.
The target of data set [2] is Vascular endothelial growth factor receptor 2 (Homo sapiens, UniProt P35968). Description: Inhibition of VEGFR2.
Chain of Vascular endothelial growth factor receptor 2 (P35968 whole entry): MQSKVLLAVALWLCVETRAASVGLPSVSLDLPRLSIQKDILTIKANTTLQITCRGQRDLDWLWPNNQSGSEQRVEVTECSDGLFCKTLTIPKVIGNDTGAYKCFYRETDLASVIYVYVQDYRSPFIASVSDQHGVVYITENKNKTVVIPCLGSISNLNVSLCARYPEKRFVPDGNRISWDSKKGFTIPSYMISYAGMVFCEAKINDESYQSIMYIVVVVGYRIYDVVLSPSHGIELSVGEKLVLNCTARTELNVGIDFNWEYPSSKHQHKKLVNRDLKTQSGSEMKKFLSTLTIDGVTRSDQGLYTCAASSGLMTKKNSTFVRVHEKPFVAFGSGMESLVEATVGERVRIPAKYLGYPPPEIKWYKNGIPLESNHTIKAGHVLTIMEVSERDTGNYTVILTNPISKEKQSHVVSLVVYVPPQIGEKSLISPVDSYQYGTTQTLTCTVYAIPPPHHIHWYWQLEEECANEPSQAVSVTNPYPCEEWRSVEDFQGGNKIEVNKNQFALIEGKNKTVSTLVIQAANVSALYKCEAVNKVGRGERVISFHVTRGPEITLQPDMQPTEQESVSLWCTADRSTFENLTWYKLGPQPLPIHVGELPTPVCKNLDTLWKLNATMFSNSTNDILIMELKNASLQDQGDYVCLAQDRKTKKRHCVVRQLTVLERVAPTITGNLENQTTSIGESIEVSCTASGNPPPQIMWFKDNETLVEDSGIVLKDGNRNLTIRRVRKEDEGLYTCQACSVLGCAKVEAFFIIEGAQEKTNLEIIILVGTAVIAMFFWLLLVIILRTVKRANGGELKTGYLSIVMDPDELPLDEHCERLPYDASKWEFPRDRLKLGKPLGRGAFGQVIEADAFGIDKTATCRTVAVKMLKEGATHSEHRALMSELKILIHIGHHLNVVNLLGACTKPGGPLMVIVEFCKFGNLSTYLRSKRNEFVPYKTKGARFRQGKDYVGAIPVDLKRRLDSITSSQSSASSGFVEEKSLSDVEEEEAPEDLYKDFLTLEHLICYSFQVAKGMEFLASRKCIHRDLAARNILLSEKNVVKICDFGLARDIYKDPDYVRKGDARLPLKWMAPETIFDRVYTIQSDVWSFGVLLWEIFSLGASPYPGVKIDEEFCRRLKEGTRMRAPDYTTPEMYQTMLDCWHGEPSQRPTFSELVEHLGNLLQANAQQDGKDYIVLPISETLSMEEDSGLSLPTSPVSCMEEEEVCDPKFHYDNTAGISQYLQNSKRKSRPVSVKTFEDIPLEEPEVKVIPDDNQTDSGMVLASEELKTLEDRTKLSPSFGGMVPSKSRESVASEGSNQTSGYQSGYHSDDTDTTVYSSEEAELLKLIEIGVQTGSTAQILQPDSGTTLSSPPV
The target in data set [3] is Mitogen-activated protein kinase 10 (Homo sapiens, UniProt P53779). Description: Inhibition of JNK3.
Chain of Mitogen-activated protein kinase 10 (P53779 whole entry): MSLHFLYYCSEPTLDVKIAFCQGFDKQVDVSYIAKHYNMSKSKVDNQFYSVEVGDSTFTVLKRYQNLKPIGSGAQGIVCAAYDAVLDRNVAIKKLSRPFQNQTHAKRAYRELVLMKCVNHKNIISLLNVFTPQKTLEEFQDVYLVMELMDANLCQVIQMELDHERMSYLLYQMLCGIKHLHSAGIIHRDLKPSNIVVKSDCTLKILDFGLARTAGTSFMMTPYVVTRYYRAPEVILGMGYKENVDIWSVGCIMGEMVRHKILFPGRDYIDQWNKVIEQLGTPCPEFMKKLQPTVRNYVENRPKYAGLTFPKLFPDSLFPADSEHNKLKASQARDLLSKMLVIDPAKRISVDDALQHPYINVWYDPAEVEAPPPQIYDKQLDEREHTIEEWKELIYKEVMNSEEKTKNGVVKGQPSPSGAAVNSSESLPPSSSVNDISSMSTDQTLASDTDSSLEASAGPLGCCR
Data set [4] deals with Tyrosine-protein kinase Lck (Homo sapiens, UniProt P06239).
Chain of Tyrosine-protein kinase Lck (P06239 whole entry): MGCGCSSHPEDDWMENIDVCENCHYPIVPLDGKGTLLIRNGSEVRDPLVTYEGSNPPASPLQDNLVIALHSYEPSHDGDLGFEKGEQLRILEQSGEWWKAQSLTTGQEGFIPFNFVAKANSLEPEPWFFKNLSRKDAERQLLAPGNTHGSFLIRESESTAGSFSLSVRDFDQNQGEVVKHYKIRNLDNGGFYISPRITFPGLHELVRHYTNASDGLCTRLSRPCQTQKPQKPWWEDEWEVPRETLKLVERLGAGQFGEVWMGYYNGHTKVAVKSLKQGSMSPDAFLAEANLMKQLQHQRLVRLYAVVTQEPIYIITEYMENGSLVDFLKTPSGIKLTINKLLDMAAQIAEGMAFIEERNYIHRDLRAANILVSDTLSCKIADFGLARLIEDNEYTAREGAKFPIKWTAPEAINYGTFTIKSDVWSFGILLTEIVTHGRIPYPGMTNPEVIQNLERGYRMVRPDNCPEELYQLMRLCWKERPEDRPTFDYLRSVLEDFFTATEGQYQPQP
The target of data set [5] is Macrophage colony-stimulating factor 1 receptor (Homo sapiens, UniProt P07333). Description: Inhibition of cFMS.
Chain of Macrophage colony-stimulating factor 1 receptor (P07333 whole entry): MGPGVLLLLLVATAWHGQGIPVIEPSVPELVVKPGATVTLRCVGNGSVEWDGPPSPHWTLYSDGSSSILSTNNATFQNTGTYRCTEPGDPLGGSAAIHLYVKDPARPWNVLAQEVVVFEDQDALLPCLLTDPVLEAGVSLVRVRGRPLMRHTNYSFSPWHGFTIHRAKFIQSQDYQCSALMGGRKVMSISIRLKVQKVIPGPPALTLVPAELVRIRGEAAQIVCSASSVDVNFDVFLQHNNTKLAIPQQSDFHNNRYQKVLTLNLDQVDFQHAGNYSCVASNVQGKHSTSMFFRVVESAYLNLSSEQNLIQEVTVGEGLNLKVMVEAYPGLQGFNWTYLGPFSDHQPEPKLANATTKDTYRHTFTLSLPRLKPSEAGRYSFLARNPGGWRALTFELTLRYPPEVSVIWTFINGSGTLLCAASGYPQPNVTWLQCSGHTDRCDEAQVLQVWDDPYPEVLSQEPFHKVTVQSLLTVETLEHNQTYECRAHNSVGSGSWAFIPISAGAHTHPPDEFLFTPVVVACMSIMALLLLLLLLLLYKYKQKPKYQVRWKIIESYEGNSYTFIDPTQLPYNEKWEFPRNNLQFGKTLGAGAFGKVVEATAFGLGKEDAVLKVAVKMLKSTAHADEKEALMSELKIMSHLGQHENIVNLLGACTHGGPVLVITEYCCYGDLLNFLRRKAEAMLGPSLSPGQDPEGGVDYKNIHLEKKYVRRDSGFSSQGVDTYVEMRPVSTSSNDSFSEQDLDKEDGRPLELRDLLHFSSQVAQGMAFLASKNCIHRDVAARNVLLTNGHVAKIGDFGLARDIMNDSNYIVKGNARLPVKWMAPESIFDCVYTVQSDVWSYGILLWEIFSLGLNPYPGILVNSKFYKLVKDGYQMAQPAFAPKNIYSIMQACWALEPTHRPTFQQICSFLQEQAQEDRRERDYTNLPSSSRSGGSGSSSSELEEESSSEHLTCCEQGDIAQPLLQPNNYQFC
The target in data set [6] is T1, Serine/threonine-protein kinase Sgk1 (Homo sapiens, UniProt O00141).
T1 sequence (O00141 whole entry): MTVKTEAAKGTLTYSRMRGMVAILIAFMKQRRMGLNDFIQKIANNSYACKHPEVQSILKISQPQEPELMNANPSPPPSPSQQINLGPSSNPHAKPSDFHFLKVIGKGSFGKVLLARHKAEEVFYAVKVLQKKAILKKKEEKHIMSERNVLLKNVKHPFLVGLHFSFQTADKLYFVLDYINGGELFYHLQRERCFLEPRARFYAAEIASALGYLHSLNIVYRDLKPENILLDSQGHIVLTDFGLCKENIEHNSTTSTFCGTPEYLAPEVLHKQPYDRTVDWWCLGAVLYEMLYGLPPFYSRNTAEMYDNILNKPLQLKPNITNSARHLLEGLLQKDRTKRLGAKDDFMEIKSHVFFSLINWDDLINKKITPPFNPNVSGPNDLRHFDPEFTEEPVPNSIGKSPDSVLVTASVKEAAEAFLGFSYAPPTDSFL
Briefly: Inhibition of SGK1.

In a further data set the test system is PBMC. Description: Inhibition of LPS-stimulated TNFalpha release in human PBMCs. The data set is classed as functional, cell-based.
For another data set, the system named is Blood. Description: Inhibition of LPS-stimulated TNFalpha release in human whole blood. It counts as functional, tissue-based.
In data set [7] the target is T2, Mitogen-activated protein kinase 14 (Homo sapiens, UniProt Q16539). Briefly: Displacement of fluorescent ATP competitive ligand from p38alpha.
T2 sequence (Q16539 whole entry): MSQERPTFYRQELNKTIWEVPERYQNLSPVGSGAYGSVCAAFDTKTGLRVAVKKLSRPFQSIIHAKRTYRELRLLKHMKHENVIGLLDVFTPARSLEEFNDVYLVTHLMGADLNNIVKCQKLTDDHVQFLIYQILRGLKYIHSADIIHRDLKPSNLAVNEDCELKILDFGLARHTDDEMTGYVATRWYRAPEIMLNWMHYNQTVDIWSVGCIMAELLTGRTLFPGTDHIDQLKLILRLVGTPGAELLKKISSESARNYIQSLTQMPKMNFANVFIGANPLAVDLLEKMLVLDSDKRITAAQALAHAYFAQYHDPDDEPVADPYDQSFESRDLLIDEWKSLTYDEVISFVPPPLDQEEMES
The target of data set [8] is Serine/threonine-protein kinase PLK1 (Homo sapiens, UniProt P53350). Briefly: Inhibition of PLK1.
Chain of Serine/threonine-protein kinase PLK1 (P53350 whole entry): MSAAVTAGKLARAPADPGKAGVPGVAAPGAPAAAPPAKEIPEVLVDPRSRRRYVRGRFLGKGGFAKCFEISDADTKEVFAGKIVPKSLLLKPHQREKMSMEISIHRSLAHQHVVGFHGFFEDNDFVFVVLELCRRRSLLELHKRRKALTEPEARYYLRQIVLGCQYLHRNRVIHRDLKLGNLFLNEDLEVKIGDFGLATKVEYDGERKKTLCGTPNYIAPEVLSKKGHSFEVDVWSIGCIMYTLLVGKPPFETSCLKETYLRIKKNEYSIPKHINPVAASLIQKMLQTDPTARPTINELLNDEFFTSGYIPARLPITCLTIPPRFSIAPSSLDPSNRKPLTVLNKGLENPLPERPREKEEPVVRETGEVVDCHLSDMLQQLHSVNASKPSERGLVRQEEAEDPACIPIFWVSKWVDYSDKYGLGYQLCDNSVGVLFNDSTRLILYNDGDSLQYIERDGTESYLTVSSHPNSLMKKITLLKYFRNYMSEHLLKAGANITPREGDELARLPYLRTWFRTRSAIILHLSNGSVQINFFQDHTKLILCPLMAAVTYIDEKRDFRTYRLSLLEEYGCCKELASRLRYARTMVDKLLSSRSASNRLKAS
Data set [9] addresses Cyclin-dependent kinase 2 (Homo sapiens, UniProt P24941). Briefly: Inhibition of CDK2.
For data set [10], the target named is Receptor tyrosine-protein kinase erbB-4 (Homo sapiens, UniProt Q15303). Description: Inhibition of ErbB4.
Data set [11] concerns the target Epidermal growth factor receptor (Homo sapiens, UniProt P00533).
Data set [12] is described as follows: Oral bioavailability in Lewis rat at 1 mg/kg. It counts as ADME, organism-based. The following applies: in vivo. In short, it runs like this:
(§1)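 Male Lewis rats were dosed at 1 mg/kg intravenously and orally, with compound given as a solution in 10% DMSO/70% PEG200/20% water. Blood was collected over 12 h, and parameters were derived from a composite blood sampling profile.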

Data set [13] can be described thus: Terminal half life in Lewis rat at 1 mg/kg, iv. The following applies: in vivo, read-out: beta t1/2 (converted). Details: dose 1 mg/kg, route intravenous. The data set is classed as ADME, organism-based. In short, it runs like this: as §1
The nature of data set [14]: Plasma clearance in Lewis rat at 1 mg/kg, iv. The data set is classed as ADME, organism-based. Details: dose 1 mg/kg, route intravenous. An outline of the steps: as §1
A short description of data set [15]: Volume of distribution at steady state in Lewis rat at 1 mg/kg, iv. Set-up: dose 1 mg/kg, route intravenous. The following applies: in vivo, read-out: Vdss. It counts as ADME, organism-based. In short, it runs like this: as §1
The nature of data set [16]: AUC ( 0 to 12 hrs) in Lewis rat at 1 mg/kg, po. The data set is classed as ADME, organism-based. Set-up: time < 12 hr, dose 1 mg/kg, route oral. The following applies: plasma.
Data set [17] deals with T2, Mitogen-activated protein kinase 14. Briefly: Inhibition of p38alpha. In short, it runs like this:
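p38α Ki determined by measuring displacement of a fluorescent ATP-competitive inhibitor from the enzyme. Impure products and those giving inconsistent assay results were excluded.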

Chain of Dual specificity mitogen-activated protein kinase kinase 1 (Q02750 whole entry): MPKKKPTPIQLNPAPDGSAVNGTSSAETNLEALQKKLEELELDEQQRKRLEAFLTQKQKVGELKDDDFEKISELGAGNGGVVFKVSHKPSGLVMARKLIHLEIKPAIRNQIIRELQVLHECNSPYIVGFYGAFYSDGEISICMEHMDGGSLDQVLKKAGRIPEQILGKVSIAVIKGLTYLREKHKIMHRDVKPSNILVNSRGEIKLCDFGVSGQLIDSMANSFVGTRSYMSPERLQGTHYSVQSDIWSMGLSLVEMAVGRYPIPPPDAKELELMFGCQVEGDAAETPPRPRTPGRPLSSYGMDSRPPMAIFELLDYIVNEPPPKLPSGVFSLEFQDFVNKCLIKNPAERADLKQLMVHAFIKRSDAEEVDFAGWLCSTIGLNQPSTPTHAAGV

Turning to `Cc1ccc(NC(=O)c2ccnc(N3CCCC3)c2)cc1-c1ccc2c(C3CCNCC3)noc2c1`, the IC50 in [1] was 0.03 µM; in data set [2] it was over 20 µM; in data set [3] it was over 16 µM; in data set [4] it was 6 µM; in [5], 7 µM; in data set [6] it was over 33 µM. For the same compound, the IC50 is 0.06 µM in the data set with PBMC, 5 µM in the data set on Blood, over 25 µM in data set [8] and over 20 µM in [9]. In addition, the affinity in data set [7], expressed as Ki, was 0.0008 µM.
`Cc1nnc(-c2ccc(-c3cc(NC(=O)c4ccnc(N5CCCC5)c4)ccc3C)c(C)c2)o1`: the IC50 in data set [1] was 0.2 µM; in data set [2], over 20 µM; in data set [3], over 16 µM; in data set [4] it was 10 µM; in data set [5] it was over 20 µM; in [6], over 33 µM. For the same compound, the IC50 in the data set with PBMC was 0.1 µM; in the data set with Blood, 0.7 µM; in data set [8], over 25 µM; in data set [9], over 20 µM. In data set [7], the Ki came out at 0.0017 µM.
Turning to `Cc1ccc(C(=O)NC2CC2)cc1-c1ccc2c(C3CCNCC3)noc2c1`, the IC50 was over 50 µM in data set [1]; over 25 µM in [10]; over 20 µM in data set [2]; over 20 µM in [5]; over 33 µM in data set [6]; 0.2 µM in the data set on PBMC. The half-maximal inhibitory concentration (IC50) is 3 µM in the data set with Blood, over 25 µM in [11], over 25 µM in data set [8] and over 20 µM in data set [9]. In data set [7], this compound yielded a Ki of 0.004 µM.
Consider `Cc1nnc(-c2ccc(-c3cc(C(=O)NC4CC4)ccc3C)c(C)c2)o1`, for which the IC50 in data set [1] is 20 µM; in [2], over 20 µM; in data set [5], over 20 µM; in data set [6], over 33 µM; in the data set with PBMC, 0.1 µM; in the data set on Blood, 1 µM. Further, the 50% inhibitory concentration (IC50) is over 25 µM in data set [8] and over 20 µM in data set [9]. This compound also showed a bioavailability in data set [12] of 91%. Moreover, the half-life in [13] is 4.6 h. The compound also displayed a clearance in data set [14] of 0.18 L/h/kg. Also, the Vd in data set [15] was 1.2 L/kg. For the same compound, the AUC(0-t) at 12 h in [16] came to 4.18 µg·h/mL.
In data set [17], `Cc1ccc(C(=O)Nc2cccc(N3CCOCC3)c2)cc1I` registered a Ki of over 2 µM.
Regarding `Cc1ccc(C(=O)NC2CC2)cc1-c1ccc2ccncc2c1`, the IC50 in data set [10] is over 25 µM; in data set [2], 0.5 µM; in data set [3], over 16 µM; in data set [4], 3 µM; in [5], 0.6 µM; in [6], over 33 µM. Also, the IC50 in the data set with PBMC was 0.1 µM; in the data set on Blood it was 0.1 µM; in data set [11], over 25 µM; in [8], over 25 µM; in [9], over 20 µM. This compound also had a Ki in data set [7] of 0.011 µM.
